Test results reported in ChEMBL document CHEMBL1122416, “An extension of the f-fragment method for the calculation of hydrophobic constants (log P) of conformationally defined systems” (J Med Chem, 1983).

Test: Partition coefficient (logP)
Assay type: physicochemical
Conditions: octanol/water
Method in brief: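 Shake-flask partitioning of the neutral amine species between 1-octanol and 0.1 N NaOH. Both phases were analysed by gas chromatography on 10% Apiezon L with 2% KOH on 80-100 mesh Chromosorb WAW. Observed log P was taken from the phase distribution.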

**Q.** With `CNC1C2CC[C@H]1c1ccccc12` (stereo in doubt; 11) as the molecule, how does the logP read?
**A.** The logP was 2.47.

**Q.** With `NC1C2CC[C@H]1c1ccccc12` (stereo in doubt; 19) as the molecule, how does the logP read?
**A.** Its logP is 2.08.

Same assay, conditions: octanol/water; read-out: logP

**Q.** With `CCN[C@@H]1CC2C[C@@H]1c1ccccc12` as the molecule, how does the logP read?
**A.** The logP was 2.72.

**Q.** Which logP does the source give for `CCCN[C@@H]1CC2C[C@@H]1c1ccccc12` here?
**A.** Its logP is 3.3.

**Q.** Which logP does the source give for `CN[C@@H]1CC2CC[C@@H]1c1ccccc12` here?
**A.** The logP was 2.68.

**Q.** For `N[C@@H]1CC2C[C@@H]1c1ccc(C(F)(F)F)cc12`, which logP is on record?
**A.** The logP was 3.21.

**Q.** With `CN[C@@H]1CC2C[C@@H]1c1ccccc12` as the molecule, how does the logP read?
**A.** Its logP is 2.41.

**Q.** With `N[C@@H]1CC2O[C@@H]1c1ccccc12` as the molecule, how does the logP read?
**A.** Its logP is 0.75.

**Q.** Which logP does the source give for `N[C@H]1CC2O[C@@H]1c1ccccc12` here?
**A.** The logP was 0.4.

**Q.** Which logP does the source give for `N[C@H]1CC2C[C@@H]1c1ccc(C(F)(F)F)cc12` here?
**A.** The logP was 2.91.

**Q.** For `N[C@H]1CC2C[C@@H]1c1ccccc12`, which logP is on record?
**A.** Its logP is 2.

**Q.** For `CCCN[C@H]1CC2C[C@@H]1c1ccccc12`, which logP is on record?
**A.** Its logP is 3.13.

**Q.** With `CN[C@@H]1CC2O[C@@H]1c1ccccc12` as the molecule, how does the logP read?
**A.** Its logP is 0.91.

**Q.** With `CN[C@H]1CC2C[C@@H]1c1ccccc12` as the molecule, how does the logP read?
**A.** Its logP is 2.32.

**Q.** With `N[C@@H]1CC2C[C@@H]1c1ccccc12` as the molecule, how does the logP read?
**A.** Its logP is 2.09.

**Q.** For `N[C@H]1CC2CC[C@@H]1c1ccccc12`, which logP is on record?
**A.** The logP was 2.29.

**Q.** With `CN[C@H]1CC2O[C@@H]1c1ccccc12` as the molecule, how does the logP read?
**A.** The logP was 0.59.

**Q.** For `N[C@@H]1CC2C[C@@H]1c1cc(C(F)(F)F)ccc12`, which logP is on record?
**A.** Its logP is 3.19.

**Q.** With `CN[C@H]1CC2CC[C@@H]1c1ccccc12` as the molecule, how does the logP read?
**A.** Its logP is 2.59.

**Q.** With `CCN[C@H]1CC2C[C@@H]1c1ccccc12` as the molecule, how does the logP read?
**A.** The logP was 2.62.

**Q.** With `N[C@H]1CC2C[C@@H]1c1cc(C(F)(F)F)ccc12` as the molecule, how does the logP read?
**A.** Its logP is 2.85.

**Q.** Which logP does the source give for `N[C@@H]1CC2CCC1c1ccccc12` (some centres undefined) here?
**A.** Its logP is 2.32.

**Q.** For `CNC1C2CC[C@H]1c1ccccc12` (stereo in doubt; 13), which logP is on record?
**A.** The logP was 2.37.

**Q.** With `NC1C2CC[C@H]1c1ccccc12` (stereo in doubt; 17) as the molecule, how does the logP read?
**A.** The logP was 2.13.
